The source of these data is ChEMBL document CHEMBL3875168, “Synthesis and apoptosis inducing studies of triazole linked 3-benzylidene isatin derivatives” (Eur J Med Chem, 2016).

The source made the active and inactive calls. The rule behind the calls is not given here.

The nature of test [1]: Cytotoxicity against human A549 cells assessed as cell growth inhibition after 48 hrs by MTT assay. In kind it is functional, cell-based. As to conditions: A549, 48 h. The gist of the method: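 Cell lines (NCCS) grown in DMEM or RPMI with 10% FBS and antibiotic-antimycotic at 37 °C, 5% CO2, 90% humidity. Cells seeded at 3-5×10^3 per well, treated 48 h with serial dilutions in medium beside vehicle control. Medium replaced with MTT (0.5 mg/mL) for 4 h, absorbance read at 570 nm. IC50 taken from concentration-response curves; sunitinib served as reference.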
(In general: Formazan colour is commonly taken as a measure of viable cells.)

The subject of test [2] is DU-145. The experiment in a line: Induction of morphological changes in human DU145 cells assessed as cell shrinkage at 1.25 to 5 uM after 48 hrs by acridine orange/ethidium bromide-dual staining based fluorescence microscopic method. In kind it is functional. The gist of the method: (§1)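 DU145 plated at 1×10^6 cells/mL, treated at several concentrations and kept 48 h at 37 °C in 5% CO2. Equal volumes of acridine orange and ethidium bromide (10 μg/mL) added, and cells imaged within 10 min by fluorescence microscopy (excitation 488 nm, emission 550 nm) at 200x.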

For test [3], the system named is DU-145. The test is described as follows: Induction of morphological changes in human DU145 cells assessed as membrane blebbing at 1.25 to 5 uM after 48 hrs by acridine orange/ethidium bromide-dual staining based fluorescence microscopic method. The class given is functional, cell-based. The gist of the method:
as §1

For test [4], the system named is DU-145. The test is described as follows: Induction of apoptosis in human DU145 cells assessed as formation of pyknotic nuclei at 2.5 to 5 uM after 48 hrs by DAPI staining based fluorescence microscopic method. The class given is functional, cell-based. Summed up: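 DU145 treated for 48 h, PBS-washed, permeabilized with 0.1% Tween 20 for 10 min and stained with 1 μM DAPI. Nuclear morphology of control and treated cells viewed by fluorescence microscopy (excitation 359 nm, emission 461 nm) at 200x.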

Test [5] has as its system DU-145. The test is described as follows: Induction of apoptosis in human DU145 cells assessed as necrotic cells at 1.25 uM after 24 hrs by Annexin V-FITC/propidium iodide staining based flow cytometry (reference value: 2.14%). The class given is functional. (In flow cytometry, cells or beads pass a laser one at a time.)
Test [6] can be described thus: Cell cycle arrest in human DU145 cells assessed as accumulation at G0/G1 phase at 5 uM after 24 hrs by propidium iodide staining-based flow cytometry (reference value: 62.81%). As to conditions: DU-145. In kind it is functional. Summed up:
(§2)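 Compound given to DU145 at 2.5 and 5.0 μM for 24 h alongside untreated cells. Cells harvested, PBS-washed, fixed in ice-cold 70% ethanol, then stained 30 min at 37 °C in the dark with propidium iodide (50 μg/mL) plus RNase A (20 μg/mL) in 0.1% Triton X-100. About 10000 events per sample read by flow cytometry; a representative of three independent experiments is shown.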

Test [7] can be described thus: Cell cycle arrest in human DU145 cells assessed as accumulation at G2/M phase after 24 hrs by propidium iodide staining-based flow cytometry. As to conditions: DU-145. In kind it is functional. The gist of the method:
as §2

In test [8] the test system is DU-145. The experiment in a line: Induction of apoptosis in human DU145 cells assessed as late apoptotic cells at 2.5 uM after 24 hrs by Annexin V-FITC/propidium iodide staining based flow cytometry (reference value: 5.4%). The class given is functional.
Test [9] has as its system DU-145. The experiment in a line: Induction of mitochondrial membrane potential loss in human DU145 cells at 1.25 uM after 24 hrs by flow cytometry (reference value: 5.39%). The class given is functional.
The test system of test [10] is DU-145. The test is described as follows: Induction of mitochondrial membrane potential loss in human DU145 cells at 5 uM after 24 hrs by flow cytometry (reference value: 5.39%). In kind it is functional.
In test [11] the test system is DU-145. The experiment in a line: Induction of apoptosis in human DU145 cells assessed as increase in cleaved PARP level after 48 hrs by Western blot analysis. The class given is functional, cell-based. (In general: Immunoblotting shows a protein as a band on a membrane.)
The test system of test [12] is DU-145. The experiment in a line: Induction of apoptosis in human DU145 cells assessed as viable cells at 2.5 uM after 24 hrs by Annexin V-FITC/propidium iodide staining based flow cytometry (reference value: 90.32%). In kind it is functional. Particulars: DU-145, 24 h, read-out: Activity.
Test [13] has as its system DU-145. The test is described as follows: Induction of apoptosis in human DU145 cells assessed as increase in intracellular reactive oxygen species at 2.5 to 5 uM after 24 hrs in presence of N-acetyl cysteine by DCFDA dye based spectrofluorometer. The class given is functional, cell-based.

As to `O=C1Nc2ccc(C(c3ccccc3)c3ccccc3)cc2/C1=C/c1cccc(OCc2cn(Cc3ccccc3)nn2)c1`, in test [1], the IC50 is 14.7 µM. Further, the result in the test with DU-145 [2], with DU-145 [3], with DU-145 [4], with DU-145 [11] and with DU-145 [13] was Active. Moreover, the Activity was 1.82% in the test on DU-145 [5]; 10.1% in [6]; “Dose-dependent effect” in test [7]; 13% with DU-145 [8]; 64.28% in the test with DU-145 [9]; 99.7% in the test with DU-145 [10]. Besides, the viability at 2.5 µM in the test with DU-145 [12] stood at 64.5%.

Usually IC50 stands for the concentration that inhibits the measured activity by half.
